GASC-1 inh: inhibitors of human GASC-1 (JMJD2C) demethylase; Q9H3R0; GST-JMJD2C(1-420) H3K9me3 demethylation, DELFIA europium; inhibition, % at 2.35 µM; 330,000 compounds, 0.069% hits;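 active means more than half of a compound's replicate wells show inhibition beyond 50%, single wells judged on their own value; inconclusive means some, but no more than half, of replicates pass 50% inhibition; inactive means no replicate passes 50% inhibition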;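 further: signal counts dimethyl H3K9 product captured on neutravidin plate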
DSG3 Ab inh: blocks pemphigus antibody binding to human desmoglein-3; 310,000 compounds, 0.48% hits; binding (percent of control), % at 10 µM; P32926; DSG3-coupled beads, scFv-anti-DSG3-GFP binding, flow cytometry; hits give low values; AID 588358;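 active means binding more than 3 SD below its plate's average and above zero; inconclusive means below that plate limit but binding exactly zero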;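 further: hits lower antibody fragment binding to DSG3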
HDAC3 inhib: inhibitors of human histone deacetylase 3; O15379; recombinant HDAC3, fluorogenic peptide/trypsin coupled, fluorescence; inhibition, % at 8.3 µM; 320,000 compounds, 0.15% hits; AID 2718; in the data active means inhibition above about 26%, passing the limit was not always enough; inconclusive means no clear call, values can overlap the other calls
LANA-H2B inh: blocks KSHV LANA binding to histone H2A/H2B; Q9QR71; cell-free LANA-H2A/H2B peptide, fluorescence polarization; inhibition, % (no concentration beside the values); 320,000 compounds, 0.6% hits; in the data active means inhibition mostly above about 10%, no sharp cut-off; inactive means mostly below about 6.7%
Arrestin-AP2 inh: blocks beta-arrestin peptide binding to AP2 adaptin; inhibition, % at 10 µM; 340,000 compounds, 0.31% hits; FITC-arrestin peptide / GST-AP2 beads, flow cytometry; AP2 beta2 appendage carries R879A mutation; AID 504490;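 active means inhibition above a set limit, near 3 SD of compounds lacking own fluorescence, cut at about 54% in these data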
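Material – AP2 appendage R879A on GSH beads · Buffer or medium – PBS with 0.05% Tween 20 and 0.1% BSA · Probe or stimulus – fluorescein-tagged arrestin peptide at 50 nM final · Incubation – compound with beads 12 min RT, then probe 1 h RT · Detection – high-throughput flow cytometry of beads, ex 488, em 535 nm · Evaluation – percent response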
T cell modulator: T cell immune modulation candidate | 2C CD8+ T cell-vesicle binding, flow cytometry; hits give low values | AID 2052 | 330,000 compounds, 0.068% hits | response (vesicle binding), % at 7 µM;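 active means response, share of CD8 T cells binding vesicles, and their 90th percentile fluorescence all below set limits, cut at about 80% in these data, passing the limit was not always enough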;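 further: values below 100% mean blocked vesicle binding to the CD8+ T cells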
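Also added: QL9-peptide-loaded Drosophila micro-vesicles bearing Ld, ICAM-1 and B7-1; Test system: purified 2C TCR transgenic mouse naive CD8+ T cells; Measured by: cytometric PE anti-B7-1 and Alexa647 anti-CD8 signals after 1% paraformaldehyde fixation; Timing: binding step 1.5 h, 37 °C, antibody labelling 20 min, ice.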
Large screens that a line does not name were inactive; ! = a repeat was not active. In the library only some 1.6% were active in any assay of this set; here they are far more common.

COc1ccc(CN2CCN(C3CCC3)CC2CCO)c(F)c1 (stereo not drawn)	none
CCN(CC)S(=O)(=O)c1cccc(-c2nnc(SCCOc3ccccc3)o2)c1	none
Cc1cccc(-c2nnc(SCC(=O)NC3CC3)n2C)c1	LANA-H2B inh 12
CCOc1ccccc1N	LANA-H2B inh 23
CCCCCn1cnc2c(sc3nc4c(cc32)CSC(C)(C)C4)c1=O	none
Cc1cccc(N=Nc2ccc(O)c3ncccc23)c1	none
Cc1ccc(S(=O)(=O)N(C)CC(=O)N(C)CCOc2ccccc2)cc1	none (no result: GASC-1 inh, HDAC3 inhib, LANA-H2B inh, Arrestin-AP2 inh, T cell modulator)
COc1ccc(N2CCN(C(=O)C3CCCN(S(=O)(=O)c4ccc(C)cc4)C3)CC2)cc1 (stereo not drawn)	LANA-H2B inh 26
Cc1ccc(C(=O)Oc2ccc(-c3nnco3)cc2)o1	HDAC3 inhib 100
CCn1nc(NS(=O)(=O)c2ccccc2[N+](=O)[O-])c2cc3ccc(C)cc3nc21	none
CCc1ccc(C(=O)NNC(=O)c2c(CC)noc2C)cc1	none
Cc1cccc2cc(CN(C(=O)c3cccc([N+](=O)[O-])c3)C(C)C)c(=O)[nH]c12	DSG3 Ab inh 59.5
Cc1c(Cc2ccccc2)c(=O)oc2c(CN(C)C)c(O)c(Cl)cc12	LANA-H2B inh 5.7 (no result: DSG3 Ab inh)
Cc1ccc(S(=O)(=O)N2CCOCC2)cc1NCC(=O)Nc1ccc(OC(F)(F)F)cc1	none (no result: DSG3 Ab inh)
O=C(/C=C/c1ccccc1)c1c[nH]c2ccccc12	DSG3 Ab inh 63.8
Cc1cc(C)cc(NC(=O)COC(=O)c2ccc3c(c2)OCCO3)c1	LANA-H2B inh 12
O=C(O)c1cnn2c(-c3ccccc3)ccnc12	none
CCOc1ccc(N(CC)S(=O)(=O)c2ccc3c(c2)n(C)c(=O)c(=O)n3C)cc1	DSG3 Ab inh -11 (no result: HDAC3 inhib, LANA-H2B inh)
CCOc1ccc(NC(=O)C(c2ccccn2)N(C(=O)CCl)c2ccc(F)cc2)cc1 (stereo not drawn)	LANA-H2B inh 33
OCCNCc1cc(Br)ccc1OCc1ccc(F)cc1	none
NCCc1cnc[nH]1	LANA-H2B inh 21.8!
COc1ccc(/C=C/C(=O)NC(=S)Nc2cc([N+](=O)[O-])ccc2O)cc1OC	DSG3 Ab inh 85.3
CC12CCC(=O)N1C(C(=O)NNC(=O)c1ccc(F)cc1)CS2 (stereo not drawn)	none
O=S(=O)(/N=S1\CC=CCN1S(=O)(=O)c1ccccc1)c1ccccc1 (stereo not drawn)	none (no result: GASC-1 inh, HDAC3 inhib, LANA-H2B inh, T cell modulator)
C=CCn1cnc2c(nnn2Cc2ccc(F)cc2)c1=O	none
CCc1ccccc1-n1ncc(C(=O)Nc2ccccc2OC)c1C	none
CCCN1CCC(NC(=O)Nc2ccc(Br)cc2)CC1	LANA-H2B inh 18
CCCCN(C(=O)C1CC(=O)N(c2ccc3c(c2)OCCO3)C1)c1c(N)n(CCCC)c(=O)[nH]c1=O (stereo not drawn)	LANA-H2B inh 25
O=C(Nc1nc2ccccc2[nH]1)c1ccccc1[N+](=O)[O-]	T cell modulator 30.0
CCN(C(=O)COC(=O)c1cc([N+](=O)[O-])ccc1N1CCOCC1)C1CCCCC1	none (no result: HDAC3 inhib, LANA-H2B inh)
O=C(COC(=O)c1ccc(F)c(S(=O)(=O)N2CCOCC2)c1)Nc1ccc(Cl)cn1	none (no result: GASC-1 inh, HDAC3 inhib, LANA-H2B inh, Arrestin-AP2 inh, T cell modulator)
Cc1cc(N2C(=O)C(=O)/C(=C(/O)c3ccc(F)cc3)C2c2cccc(Br)c2)no1 (stereo not drawn)	GASC-1 inh 56.2
CN(CC(=O)Nc1cccc(F)c1)C(=O)CCc1nc2ccccc2c(=O)[nH]1	none
O=C(COC(=O)/C=C/c1cccc(Cl)c1)NC1CC1	LANA-H2B inh 19 (no result: GASC-1 inh)
O=C(Nc1ccc(N2CCCC2)cc1)C(c1ccccc1)c1ccccc1	none
CCCCS(=O)CC(CS(=O)CCCC)OC(=O)c1ccccc1 (stereo not drawn)	none (no result: DSG3 Ab inh)
CCOc1ccc(CC(=O)Nc2nccs2)cc1OCC	LANA-H2B inh 20.7
COc1ccccc1CNC(=O)C(=O)Nc1ccc(C(=O)N2CCC(C)CC2)cc1	none
COc1ccc(C(=O)Nc2ccc(Oc3ncnc4sc(-c5ccccc5)cc34)cc2)cc1OC	DSG3 Ab inh -207
Cc1nc2ccccn2c(=O)c1CCN1CCC(C(=O)c2ccc(F)cc2)CC1	none

Source: PubChem
